Screening results (PubChem)
PolyA inhibitor – blocks polyadenylation in yeast reporter cells. activity score, % at 12 µM. actives 0.02% (n = 300,000). S. cerevisiae SKY197-pL101 polyadenylation reporter, beta-gal luminescence; efflux-impaired pdr1/pdr3 knockout yeast; score 100 = 6 SD above DMSO;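 active = lowest replicate activity score at least 50, where 100 means six control SD above control mean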;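 note: yeast exposed to compound for 9 h at 30 °C; higher score means more reporter readthrough which indicates perturbed polyadenylation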
NALP1 inh – NALP1 inhibition; S. cerevisiae NALP1/ASC/caspase-1 growth, X-gal OD620, 72 h; inhibition, % at 10 µM; actives 0.61% (n = 280,000); AID 2071; in the data active = inhibition mostly above about 24%, no sharp cut-off; inactive = mostly below about 32%
NLRP3 yeast inh – blocks the NALP3 inflammasome reconstituted in yeast. Yeast reconstituted NLRP3/ASC/caspase-1, beta-gal luminescence, 24 h. inhibition, % at 10 µM. actives 0.39% (n = 330,000);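 active = inhibition of 50% or more; inactive = inhibition below 50%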
IMP-1 inh – inhibitors of Pseudomonas aeruginosa IMP-1 metallo-beta-lactamase; AID 1556; purified IMP-1, nitrocefin hydrolysis, epi-absorbance fluorescence; actives 0.45% (n = 290,000); inhibition, % at 5.6 µM;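 active = inhibition above the mean plus 3 SD of all compounds in the same screening run, cut at about 4.5% in these data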
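Assay system: purified recombinant IMP-1 beta-lactamase. Input: IMP-1 0.2 nM before substrate addition. Buffer or medium: Zinc- and detergent-supplemented HEPES buffer, pH 7.1. Schedule: 25 °C, 15 min preincubation, 25 min reaction. Signal: Epi-absorbance fluorescence, 480 nm excitation, 530 nm emission. Evaluation: percent inhibition from optical density relative to buffer-blank wells.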
VIM-2 inhibitor – blocks Pseudomonas aeruginosa VIM-2 metallo-beta-lactamase; purified VIM-2, nitrocefin hydrolysis, epi-absorbance fluorescence; inhibition, % at 5.6 µM; actives 0.89% (n = 290,000);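 active = inhibition above the mean of all tested compounds plus 3 SD, cutoff set per screening run, cut at about 7.5% in these data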;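 note: red hydrolysis product quenches plate fluorescence so inhibitors raise well fluorescence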
Mot1-301 SUMO – SUMOylation pathway inhibition by Mot1-301 growth rescue; S. cerevisiae Mot1-301 growth rescue, ATP luminescence, 38.5C; percent above DMSO median, 100 means doubled; growth rescue, % at 18.8 µM; actives 1% (n = 320,000);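 active = every valid replicate shows activation above 250% relative to neutral control wells; inactive = the rest, any valid replicate at or below 250%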
Of the large screens only hits and unclear results are named; the others gave an inactive call; ! = a repeat was not active. Sampled rows, rich in hits. Any-hit rate of the full collection: about 2.9%.

c1cnc2c(c1)ccc1cccnc12	NALP1 inh 54!
CC(C)C(=O)Nc1nnc(SCC(=O)NCc2ccco2)s1	none
NS(=O)(=O)c1ccc(NC(=O)COc2ccc(S(=O)(=O)N3CCCC3)cc2)cc1	Mot1-301 SUMO 342
Cc1ccccc1C(=O)Nc1c(C(=O)N2CCN(C)CC2)cnn1-c1ccccc1	none
COc1ccccc1/C=C/C(=O)OCc1nc2ccccc2c(=O)[nH]1	NALP1 inh 16
O=C(/C=C/c1cccs1)Nc1ccc([N+](=O)[O-])cc1	none
COc1ccc(C)cc1NC(=O)CN(C)C1CCCCC1	none
O=C(COC(=O)c1ccc(O)cc1)Nc1ccc2c(c1)OCO2	none (no result: PolyA inhibitor, NALP1 inh, IMP-1 inh, VIM-2 inhibitor)
C/C(=N\Nc1ccc([N+](=O)[O-])cc1)c1ccc(O)cc1	Mot1-301 SUMO 337
COc1ccc(OCC(O)CNC(=O)Nc2ccccc2)cc1 (stereo not drawn)	none
Fc1cccc(F)c1-n1c(CN2CCCCC2)csc1=S	none
CC(=O)Oc1c(-c2ccc(Br)o2)oc2ccccc2c1=O	none
O=C(Nc1nnc(-c2cccs2)o1)c1cccc(F)c1	none (no result: NALP1 inh)
Cc1cc(C)cc(NC(=S)NCCN(C2CCCCC2)C2CCCC2)c1	Mot1-301 SUMO 430.2
CSc1ccc(CNC(=O)C2CCC(=O)N(Cc3cccc(F)c3)C2)cc1 (stereo not drawn)	none
Cn1c2ccccc2c(=O)c2cc(NCCCN3CCOCC3)ccc21	none (no result: PolyA inhibitor, NALP1 inh, IMP-1 inh, VIM-2 inhibitor)
COCCNC(=O)CSc1ncnc2sccc12	PolyA inhibitor inconclusive, NALP1 inh 38
O=C(Nc1nncs1)c1cc(-c2ccncc2)nc2ccc(Cl)cc12	NALP1 inh 27
Cc1ccc(SCc2ccc(C(=O)Nc3cccnc3)cc2)cc1	IMP-1 inh 15
COc1ccc(S(=O)(=O)NNC(=O)c2ccccc2-n2cccc2)cc1	NALP1 inh 36
CNC(=S)Nc1ccc(Cc2ccncc2)cc1	none
CC(C)C(NC(=O)CSCc1ccc([N+](=O)[O-])cc1)C(C)C	none
O=C(/C=C/c1ccc(Br)o1)OCc1ccccc1	Mot1-301 SUMO 305.3
Cc1c(Cl)cccc1NS(=O)(=O)c1ccc2c(c1)C1C=CCC1C(c1ccc(C(=O)O)cc1)N2 (stereo not drawn)	IMP-1 inh 30 (no result: PolyA inhibitor)
Cc1ccnc(NC(=O)Cc2ccc([N+](=O)[O-])cc2)c1	Mot1-301 SUMO 363.6
CCOC(=O)C(=NCCCN1CCOCC1)NNc1cccc(C(F)(F)F)c1	Mot1-301 SUMO 324
CCCCS(=O)(=O)/C=C\C=C/S(=O)(=O)CCCC	NALP1 inh 126
Cc1ccc(NC(=O)Cc2ccc(Cl)cc2)nc1	none (no result: NALP1 inh, IMP-1 inh, VIM-2 inhibitor)
COc1ccc(O)c(/C=N/NC(=S)Nc2cccc(S(=O)(=O)N(C)C)c2)c1	VIM-2 inhibitor 11 (no result: NLRP3 yeast inh)
CN1CCN(C(=O)c2cnn(-c3ccccc3)c2NC(=O)c2ccccc2Br)CC1	Mot1-301 SUMO 331
Fc1ccc(NCc2cccnc2)cc1	none
CC(NC(=O)Cn1cc([N+](=O)[O-])cn1)c1ccc(C(C)(C)C)cc1 (stereo not drawn)	none (no result: NALP1 inh, IMP-1 inh, VIM-2 inhibitor)
CN1CCN(C(=O)CCN2C(=O)/C(=C\c3ccccc3F)SC2=S)CC1	none
Cc1cccc(NC(=O)C2C3C=CC(O3)C2C(=O)O)c1C (stereo not drawn)	none
O=C(CN1CCN(c2ccccc2O)CC1)Nc1ccc2c(c1)OCCCO2	none (no result: PolyA inhibitor, NALP1 inh, IMP-1 inh, VIM-2 inhibitor)
O=C(c1cc2ccccc2o1)N1CCN=C1SCc1cccnc1	VIM-2 inhibitor 9.4
COc1ccc(NC(=O)c2oc3ccccc3c2NC(=O)C2CC2)cc1OC	VIM-2 inhibitor 9.0
CCOc1ccc(NC(=O)/C=C/c2ccccc2)c([N+](=O)[O-])c1	IMP-1 inh 4.8
Cc1ccc(-c2cc(C(F)F)n3ncc(C(=O)N4CCCCC4c4cccnc4)c3n2)cc1 (stereo not drawn)	Mot1-301 SUMO 548
NNC(=O)c1ccccc1OCc1ccccc1	none
CC(=O)Nc1cccc(NC(=O)c2cc(-c3cccnc3)nc3ccc(Cl)cc23)c1	none
Cc1nnc(NC(=O)c2ccccc2F)s1	none
COC(CN1C(=O)C(=O)/C(=C(/O)c2ccccc2)C1c1ccccn1)OC (stereo not drawn)	VIM-2 inhibitor 9.6
